Measured values from ChEMBL document CHEMBL4152245, “Design, synthesis and biological evaluation of benzo[cd]indol-2(1H)-ones derivatives as BRD4 inhibitors” (Eur J Med Chem, 2018).
pIC50: −log10 of the molar value. Calls of active or inactive are those of the source. No cut-off for these calls is given here.

What was measured:
[1] = target: T1, Bromodomain-containing protein 4 (Homo sapiens, UniProt O60885); assay: (§1) Inhibition of His-tagged BRD4 bromodomain-1 (unknown origin) expressed in Escherichia coli BL21(DE3) using SGRGK(Ac)-GG-K(Ac)-GLG-K(Ac)-GGA-K(Ac)-RHRKVGG-K-Biotin as substrate preincubated for 15 mins followed by substrate addition measured after 10 mins by Alphascreen assay
In short: (§2)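 His-tagged BRD4_BD1 purified by Ni-NTA, anion exchange and gel filtration, tag retained. Assay buffer: 20 mM HEPES pH 7.4, 0.1% BSA, 0.01% Triton X-100, 1 mM DTT. Protein preincubated with compound 15 min at room temperature, biotinylated tetra-acetyl peptide added for 10 min, then streptavidin donor and nickel chelate acceptor beads for 60 min. Compounds screened at 20 and 5 µM; IC50 from three independent experiments.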

[2] = target: T1, Bromodomain-containing protein 4; assay: as §1, with “BL21(DE3) at 20 uM” for “BL21(DE3)”, “assay relative to control” for “assay”; in short: as §2
[3] = target: T1, Bromodomain-containing protein 4; assay: as §1, with “BL21(DE3) at 5 uM” for “BL21(DE3)”, “assay relative to control” for “assay”; in short: as §2
[4] = target: T1, Bromodomain-containing protein 4; assay: Binding affinity to His-tagged BRD4 bromodomain-1 (unknown origin) expressed in Escherichia coli BL21(DE3) assessed as change in melting temperature at 100 uM by SYPRO orange dye based thermal shift assay
In short: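 Buffer of 20 mM HEPES pH 7.4, 100 mM NaCl and 1 mM DTT, with 5× SYPRO Orange and 5 µM BRD4_BD1. Compound at 100 µM or 0.5% DMSO, DMSO matched across wells. Heated at 2.5 °C/min from 25 to 95 °C. Tm compared with the DMSO control.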

MV4-11 [5] = assay: Antiproliferative activity against human MV4-11 cells after 72 hrs by CellTiter-Glo luminescent assay; assay type: functional, cell-based; conditions: MV4-11, 72 h
In short: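 MV4-11 cells in RPMI 1640 with 10% FBS and 1% penicillin/streptomycin, seeded at 1×10⁵/mL. Compounds or DMSO added about 1 h later, then incubated 72 h. Viability read by CellTiter-Glo luminescence. Each dilution point run in triplicate, averaged, and fitted for IC50.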

HUVEC = assay: Antiproliferative activity against HUVEC after 72 hrs by CellTiter-Glo luminescent assay; assay type: cell-based; conditions: human
In short: (§3)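 HUV-EC-C, MRC5, RPTEC, A549, MDA-MB-231 and 22Rv1 cells seeded at 3×10⁴/mL and exposed to serially diluted compounds or DMSO. Viability read by CellTiter-Glo luminescence. Each dilution point run in triplicate, averaged, and fitted.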

MRC5 = assay: Antiproliferative activity against human MRC5 cells after 72 hrs by CellTiter-Glo luminescent assay; assay type: cell-based; conditions: mrc5, 72 h; in short: as §3
RPTEC = assay: Antiproliferative activity against human RPTEC cells after 72 hrs by CellTiter-Glo luminescent assay; assay type: cell-based; in short: as §3
MDA-MB-231 = assay: Antiproliferative activity against human MDA-MB-231 cells after 72 hrs by CellTiter-Glo luminescent assay; assay type: functional, cell-based; in short: as §3
A549 = assay: Antiproliferative activity against human A549 cells after 72 hrs by CellTiter-Glo luminescent assay; assay type: functional, cell-based; in short: as §3
CWR22R = assay: Antiproliferative activity against human 22Rv1 cells after 72 hrs by CellTiter-Glo luminescent assay; assay type: functional, cell-based; in short: as §3
MV4-11 [6] = assay: Cell cycle arrest in human MV4-11 cells assessed as accumulation at G1-phase after 24 hrs by propidium iodide staining based flow cytometry; assay type: functional
MV4-11 [7] = assay: Cell cycle arrest in human MV4-11 cells assessed as accumulation at G1-phase at 5 uM after 24 hrs by propidium iodide staining based flow cytometry (reference value: 61.39 to 63.23%); assay type: functional
MV4-11 [8] = assay: Cell cycle arrest in human MV4-11 cells assessed as accumulation at G2-phase at 5 uM after 24 hrs by propidium iodide staining based flow cytometry (reference value: 7.76 to 8.93%); assay type: functional
MV4-11 [9] = assay: Cell cycle arrest in human MV4-11 cells assessed as accumulation at S-phase at 5 uM after 24 hrs by propidium iodide staining based flow cytometry (reference value: 28.91 to 29.71%); assay type: functional
MV4-11 [10] = assay: Cell cycle arrest in human MV4-11 cells assessed as accumulation at G1-phase at 10 uM after 24 hrs by propidium iodide staining based flow cytometry (reference value: 61.39 to 63.23%); assay type: functional
MV4-11 [11] = assay: Cell cycle arrest in human MV4-11 cells assessed as accumulation at G2-phase at 10 uM after 24 hrs by propidium iodide staining based flow cytometry (reference value: 7.76 to 8.93%); assay type: functional
MV4-11 [12] = assay: Cell cycle arrest in human MV4-11 cells assessed as accumulation at S-phase at 10 uM after 24 hrs by propidium iodide staining based flow cytometry (reference value: 28.91 to 29.71%); assay type: functional
MV4-11 [13] = assay: Cell cycle arrest in human MV4-11 cells assessed as accumulation at G1-phase at 20 uM after 24 hrs by propidium iodide staining based flow cytometry (reference value: 61.39 to 63.23%); assay type: functional
MV4-11 [14] = assay: Cell cycle arrest in human MV4-11 cells assessed as accumulation at G2-phase at 20 uM after 24 hrs by propidium iodide staining based flow cytometry (reference value: 7.76 to 8.93%); assay type: functional
MV4-11 [15] = assay: Cell cycle arrest in human MV4-11 cells assessed as accumulation at S-phase at 20 uM after 24 hrs by propidium iodide staining based flow cytometry (reference value: 28.91 to 29.71%); assay type: functional
[16] = target: T1, Bromodomain-containing protein 4; assay: Inhibition of BRD4 in human MV4-11 cells assessed as downregulation of c-MYC mRNA expression after 6 hrs by RT-PCR analysis; assay type: cell-based
In short: (§4)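 MV4-11 cells at 5×10⁵/mL treated 6 h with various compound concentrations or DMSO. c-Myc, Bcl-2 and CDK6 transcripts quantified by qRT-PCR, normalized to B2M by the ΔΔCt method.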

[17] = target: T1, Bromodomain-containing protein 4; assay: Inhibition of BRD4 in human MV4-11 cells assessed as downregulation of Bcl2 mRNA expression after 6 hrs by RT-PCR analysis; assay type: cell-based; in short: as §4
[18] = target: T1, Bromodomain-containing protein 4; assay: Inhibition of BRD4 in human MV4-11 cells assessed as downregulation of CDK6 mRNA expression after 6 hrs by RT-PCR analysis; assay type: cell-based; in short: as §4
[19] = target: T1, Bromodomain-containing protein 4; assay: Inhibition of BRD4 in human MV4-11 cells assessed as downregulation of c-MYC protein expression after 6 hrs by Western blot analysis; assay type: cell-based
In short: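 MV4-11 cells at 5×10⁵/mL treated 6 h with various compound concentrations or DMSO. Immunoblotted with anti-c-Myc (1:1000, 4 °C overnight), then anti-rabbit secondary (1:10000, 1 h, room temperature).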

[20] = target: T1, Bromodomain-containing protein 4; assay: Inhibition of BRD4 (unknown origin) by Alphascreen assay; in short: as §2

Structure (SMILES) | pIC50 [1] | inhibition [2] | inhibition [3] | ΔTm [4] | inhibition [16] | inhibition [17] | inhibition [18] | inhibition [19] | also measured
CCN1C(=O)c2cccc3c(S(=O)(=O)N4CCCC4)ccc1c23 | 5.17 | 99% | 59% | 3.4 °C | Dose-dependent effect | Dose-dependent effect | Dose-dependent effect | Dose-dependent effect | pIC50 (MV4-11 [5]): 4.93; Activity (HUVEC): Non-Toxic; Activity (MRC5): Non-Toxic; Activity (RPTEC): Non-Toxic; Activity (MDA-MB-231): Active; Activity (A549): Active; Activity (CWR22R): Active; Activity (MV4-11 [6]): Dose-dependent effect; Activity (MV4-11 [7]): 73%; Activity (MV4-11 [8]): 5.47%; Activity (MV4-11 [9]): 21.52%; Activity (MV4-11 [10]): 80.04%; Activity (MV4-11 [11]): 4%; Activity (MV4-11 [12]): 15.95%; Activity (MV4-11 [13]): 87.22%; Activity (MV4-11 [14]): 2.9%; Activity (MV4-11 [15]): 9.88%
Cc1sc2c(c1C)C(c1ccc(Cl)cc1)=C[C@@H](CC(=O)OC(C)(C)C)c1nnc(C)n1-2 |  |  |  |  |  |  |  |  | pIC50 [20]: 7.11
CCN1C(=O)c2cccc3c(S(=O)(=O)N4CCC[C@@H]4C(=O)NN)ccc1c23 | 5.99 | 100% | 93% | 7.8 °C | Dose-dependent effect | Dose-dependent effect | Dose-dependent effect | Dose-dependent effect | 
CCN1C(=O)c2cccc3c(S(=O)(=O)NCCO)ccc1c23 | 5.81 | 100% | 98% | 13.2 °C |  |  |  |  | 
CCN1C(=O)c2cccc3c(S(=O)(=O)N4CCC[C@@H]4C(=O)O)ccc1c23 | 5.52 | 98% | 66% | 10.5 °C | Dose-dependent effect | Dose-dependent effect | Dose-dependent effect | Dose-dependent effect | 
CCN1C(=O)c2cccc3c(S(=O)(=O)N4CCC[C@@H]4C(=O)Nc4ccccc4)ccc1c23 | 5.84 | 100% | 87% | 13.9 °C |  |  |  |  | 
